This is an account of results in ChEMBL document CHEMBL1135421, “2-(Anilinomethyl)imidazolines as alpha1 adrenergic receptor agonists: the discovery of alpha1a subtype selective 2'-alkylsulfonyl-substituted analogues” (J Med Chem, 2002).

For test [1], the target named is T1, Alpha-2A adrenergic receptor (Homo sapiens, UniProt P08913).
T1 sequence (P08913 whole entry): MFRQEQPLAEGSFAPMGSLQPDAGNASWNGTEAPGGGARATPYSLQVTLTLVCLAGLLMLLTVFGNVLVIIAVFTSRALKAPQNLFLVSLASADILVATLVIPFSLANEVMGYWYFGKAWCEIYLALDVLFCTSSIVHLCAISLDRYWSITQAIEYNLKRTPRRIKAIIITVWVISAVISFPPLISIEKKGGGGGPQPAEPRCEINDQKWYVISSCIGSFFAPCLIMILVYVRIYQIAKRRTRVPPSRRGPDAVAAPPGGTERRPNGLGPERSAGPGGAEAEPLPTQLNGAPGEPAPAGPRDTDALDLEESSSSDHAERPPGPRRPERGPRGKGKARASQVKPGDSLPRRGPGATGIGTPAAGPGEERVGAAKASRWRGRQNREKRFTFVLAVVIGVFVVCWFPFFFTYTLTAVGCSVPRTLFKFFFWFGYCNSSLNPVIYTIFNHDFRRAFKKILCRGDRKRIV
The experiment in a line: Affinity to human Alpha-2A adrenergic receptor determined by radioligand binding techniques from chinese hamster ovary (CHO) cells. It counts as cell-based.

The target in test [2] is T2, Alpha-1D adrenergic receptor (Homo sapiens, UniProt P25100).
T2 sequence (P25100 whole entry): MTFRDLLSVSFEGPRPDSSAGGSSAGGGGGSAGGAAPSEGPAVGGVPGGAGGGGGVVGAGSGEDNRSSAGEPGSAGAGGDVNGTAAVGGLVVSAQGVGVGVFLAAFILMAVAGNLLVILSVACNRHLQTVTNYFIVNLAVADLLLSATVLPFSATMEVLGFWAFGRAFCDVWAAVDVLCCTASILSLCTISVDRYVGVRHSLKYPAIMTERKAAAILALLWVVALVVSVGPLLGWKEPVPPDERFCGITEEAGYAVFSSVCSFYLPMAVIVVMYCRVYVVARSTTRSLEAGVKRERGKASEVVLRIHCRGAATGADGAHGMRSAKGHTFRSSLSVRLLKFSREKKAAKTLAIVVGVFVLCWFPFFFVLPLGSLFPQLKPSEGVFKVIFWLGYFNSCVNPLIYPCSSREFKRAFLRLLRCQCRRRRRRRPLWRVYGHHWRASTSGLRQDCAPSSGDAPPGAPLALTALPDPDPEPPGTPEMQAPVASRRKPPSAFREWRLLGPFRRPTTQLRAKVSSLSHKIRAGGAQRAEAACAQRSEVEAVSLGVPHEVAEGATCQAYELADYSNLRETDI
The test is described as follows: Affinity to human Alpha-1D adrenergic receptor determined by radioligand binding techniques from rat-1 fibroblasts membranes.

The target of test [3] is T2, Alpha-1D adrenergic receptor. The test is described as follows: Agonist potency at Alpha-1D adrenergic receptor assayed in rat-1 fibroblasts expressing human Alpha-1D adrenergic receptor. The class given is functional. In short, it runs like this: (§1)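 Rat-1 fibroblasts expressing human α1a/α1b/α1d, grown in DMEM with 10% heat-inactivated FBS and 0.6 mg/mL G418, plated 6000 cells/well and cultured 48 h at 37 °C. Loaded 2 h at 37 °C with Calcium Green (4 μM), 0.2% pluronic acid and 2.5 mM probenecid in HEPES buffer pH 7.4. FLIPR read at room temperature: 10 s baseline, then 50 s after compound. 11-point curves as % of 40 μM phenylephrine response, top concentration typically 5 μM.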

The target in test [4] is T3, Alpha-1A adrenergic receptor (Homo sapiens, UniProt P35348).
T3 sequence (P35348 whole entry): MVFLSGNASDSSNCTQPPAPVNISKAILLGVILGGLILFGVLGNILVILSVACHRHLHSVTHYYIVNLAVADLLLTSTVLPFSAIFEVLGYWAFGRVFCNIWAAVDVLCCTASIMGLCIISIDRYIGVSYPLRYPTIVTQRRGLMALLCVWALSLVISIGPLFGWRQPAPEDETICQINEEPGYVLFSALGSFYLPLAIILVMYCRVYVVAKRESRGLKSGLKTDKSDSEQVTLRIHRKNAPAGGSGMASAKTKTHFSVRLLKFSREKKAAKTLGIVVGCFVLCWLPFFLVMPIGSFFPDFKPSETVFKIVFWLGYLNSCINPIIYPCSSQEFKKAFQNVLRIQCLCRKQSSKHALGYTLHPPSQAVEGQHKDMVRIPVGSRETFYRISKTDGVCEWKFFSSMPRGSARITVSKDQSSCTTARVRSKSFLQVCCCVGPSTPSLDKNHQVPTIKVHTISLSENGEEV
The test is described as follows: Agonist potency at Alpha-1 adrenergic receptor assayed in rat-1 fibroblasts expressing human Alpha-1 adrenergic receptor. It counts as functional. In short, it runs like this: as §1

In test [5] the target is T4, Alpha-2A adrenergic receptor (Homo sapiens) (UniProt P08913).
T4 sequence (whole entry): T1 sequence (P08913 whole entry)
The experiment in a line: Efficacy as percentage of the maximal effect observed for nonselective agonist UK-14304 in CHO cells expressing human Alpha-2A adrenergic receptor. The class given is functional, cell-based.

Test [6] addresses T3, Alpha-1A adrenergic receptor. The experiment in a line: Affinity to Alpha-1 adrenergic receptor determined by radioligand binding techniques from rat-1 fibroblasts membranes.
Test [7] concerns the target T5, Alpha-1B adrenergic receptor (Homo sapiens, UniProt P35368).
T5 sequence (P35368 whole entry): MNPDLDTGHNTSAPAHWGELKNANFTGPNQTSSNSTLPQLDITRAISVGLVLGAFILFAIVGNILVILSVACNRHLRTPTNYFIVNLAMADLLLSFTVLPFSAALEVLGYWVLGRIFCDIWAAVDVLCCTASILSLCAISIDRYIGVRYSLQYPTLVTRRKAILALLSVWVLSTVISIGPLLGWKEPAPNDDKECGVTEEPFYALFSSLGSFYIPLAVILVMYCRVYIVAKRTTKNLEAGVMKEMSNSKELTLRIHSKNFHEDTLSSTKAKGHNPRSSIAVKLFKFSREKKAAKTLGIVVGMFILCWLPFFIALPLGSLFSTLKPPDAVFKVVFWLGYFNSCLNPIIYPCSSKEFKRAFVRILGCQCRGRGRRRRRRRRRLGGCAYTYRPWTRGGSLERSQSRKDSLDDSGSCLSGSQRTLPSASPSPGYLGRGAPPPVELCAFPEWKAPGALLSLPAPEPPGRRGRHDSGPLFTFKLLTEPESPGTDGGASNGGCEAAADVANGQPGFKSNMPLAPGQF
The test is described as follows: Affinity to human Alpha-1B adrenergic receptor determined by radioligand binding techniques from rat-1 fibroblasts membranes.

Test [8] has as its target T6, Alpha-2C adrenergic receptor (Homo sapiens) (UniProt P18825).
T6 sequence (whole entry): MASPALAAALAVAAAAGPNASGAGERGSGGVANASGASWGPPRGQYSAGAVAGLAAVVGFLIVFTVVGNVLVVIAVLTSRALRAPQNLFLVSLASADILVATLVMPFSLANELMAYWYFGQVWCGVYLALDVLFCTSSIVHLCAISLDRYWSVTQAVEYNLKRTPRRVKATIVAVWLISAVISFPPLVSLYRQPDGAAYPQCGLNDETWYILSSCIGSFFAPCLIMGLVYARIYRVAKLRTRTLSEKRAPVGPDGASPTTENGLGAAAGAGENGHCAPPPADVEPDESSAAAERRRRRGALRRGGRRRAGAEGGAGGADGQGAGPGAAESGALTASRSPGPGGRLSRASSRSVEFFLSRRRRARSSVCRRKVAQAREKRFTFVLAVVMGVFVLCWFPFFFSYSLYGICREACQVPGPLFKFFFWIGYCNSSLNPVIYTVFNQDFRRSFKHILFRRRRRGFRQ
The experiment in a line: Efficacy as percentage of the maximal effect observed for nonselective agonist UK-14304 in CHO cells expressing human Alpha-2C adrenergic receptor. The class given is functional, cell-based.

Test [9] concerns the target T7, Alpha-2C adrenergic receptor (Homo sapiens, UniProt P18825).
T7 sequence (P18825 whole entry): T6 sequence (whole entry)
The test is described as follows: Affinity to human Alpha-2C adrenergic receptor determined by radioligand binding techniques from chinese hamster ovary (CHO) cells. The class given is cell-based.

For test [10], the target named is T5, Alpha-1B adrenergic receptor. The experiment in a line: Agonist potency at Alpha-1B adrenergic receptor expressed in rat-1 fibroblasts. It counts as functional.
For test [11], the target named is T1, Alpha-2A adrenergic receptor. The test is described as follows: Agonist potency at Alpha-2A stably expressed in CHO cells. The class given is functional, cell-based.
Test [12] addresses T7, Alpha-2C adrenergic receptor. The experiment in a line: Agonist potency at Alpha-2C adrenergic receptor assayed in CHO cells expressing human Alpha-2C adrenergic receptor. It counts as functional, cell-based.
In test [13] the target is T8, Alpha-1A adrenergic receptor (Homo sapiens) (UniProt P35348).
T8 sequence (whole entry): T3 sequence (P35348 whole entry)
The experiment in a line: Efficacy as % of the maximal effect observed for nonselective agonist phenylephrine in rat-1 fibroblasts expressing human Alpha-1 adrenergic receptor. It counts as functional. A digest of the protocol:
as §1

Test [14] concerns the target T9, Alpha-2B adrenergic receptor (Homo sapiens, UniProt P18089).
T9 sequence (P18089 whole entry): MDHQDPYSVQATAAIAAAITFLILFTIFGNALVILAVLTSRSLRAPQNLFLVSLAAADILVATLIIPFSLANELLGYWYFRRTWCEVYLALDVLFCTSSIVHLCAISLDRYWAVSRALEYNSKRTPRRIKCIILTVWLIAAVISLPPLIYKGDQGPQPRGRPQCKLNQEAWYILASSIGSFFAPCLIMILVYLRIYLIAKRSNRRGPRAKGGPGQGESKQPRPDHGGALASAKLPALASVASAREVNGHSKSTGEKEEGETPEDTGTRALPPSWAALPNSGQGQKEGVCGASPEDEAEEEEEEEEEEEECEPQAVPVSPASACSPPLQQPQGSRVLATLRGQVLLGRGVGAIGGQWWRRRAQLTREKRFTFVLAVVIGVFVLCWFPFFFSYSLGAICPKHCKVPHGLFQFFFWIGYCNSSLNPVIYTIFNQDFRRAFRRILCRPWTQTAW
The experiment in a line: Affinity to human Alpha-2B adrenergic receptor determined by radioligand binding techniques from chinese hamster ovary (CHO) cells. It counts as cell-based.

By Ki is commonly meant the equilibrium dissociation constant of an inhibitor or competing ligand from its target. As a reminder, the EC50 is the concentration at which the effect is half-maximal. Low values mean an effect from little substance, high ones a need for much substance.

“And” between values parts separate entries of the source, which are not always exact repeats. Equal values may be shown once.

`O=S1(=O)CCCc2cccc(NCC3=NCCN3)c21`: the Ki in test [1] was 0.794 µM; in test [2], more than 15.8 µM; in [6], 0.617 µM; in test [7], 2.14 µM; in test [9] it was 2.69 µM. Besides, the EC50 was more than 100 µM in test [3]; more than 100 µM in [4]; more than 100 µM in [10]; more than 10 µM in test [11]; 6.31 µM in test [12]. In addition, the results for the Max in test [5] and in test [8] were 29% and 69%, respectively.

Regarding `Cc1cc(C(C)(C)C)c(O)c(C)c1CC1=NCCN1`, the Max in [5] amounted to 88%.

Turning to `COc1ccc(S(C)(=O)=O)c(NCC2=NCCN2)c1`, the Ki was 3.63 µM in [1]; 7.59 µM in [2]; 1.62 µM in test [6]; more than 6.31 µM in test [14]; 4.57 µM in test [7]; more than 5.01 µM in [9]. Also, the EC50 was more than 100 µM in test [3]; 0.0141 µM in test [4]; more than 100 µM in test [10]; > 10 µM and 3.31 µM in test [11]. Besides, the Max was 102% in test [13], 16% in test [5] and 49% in test [8].

As to `CS(=O)(=O)Nc1ccc(F)c([C@@H](O)CN)c1` [NS-49], the EC50 in [3] was more than 100 µM; in test [4] it was 0.158 µM; in test [10], more than 100 µM; in test [11], more than 10 µM; in test [12], 2 µM. Also, the Max in [13] was 109%; in [5], 34%; in [8], 87%. The Ki in test [6] was 1.12 µM; in test [7], 11.2 µM.
